Measured values: the M2OR odorant receptor database
Positions count from the first letter of the chain named.

Columns and labels:
Conditions in all cases: stereoisomer not certain
O5AN1 = system: T1, O5AN1
T1 sequence (whole entry): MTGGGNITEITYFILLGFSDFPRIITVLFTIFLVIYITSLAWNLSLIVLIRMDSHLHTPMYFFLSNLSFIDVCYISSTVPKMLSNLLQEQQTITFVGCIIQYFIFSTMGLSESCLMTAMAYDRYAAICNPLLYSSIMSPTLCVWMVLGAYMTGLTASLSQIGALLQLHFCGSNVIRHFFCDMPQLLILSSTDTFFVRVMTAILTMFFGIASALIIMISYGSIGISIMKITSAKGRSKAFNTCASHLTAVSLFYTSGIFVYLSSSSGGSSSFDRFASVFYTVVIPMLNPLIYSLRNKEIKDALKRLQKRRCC
In short: (§1)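 Each receptor–molecule pair is labelled responsive or non-responsive (inactive) according to whether the original authors judged the measured signal statistically different from baseline. The data were taken from the main text and supplementary material of published papers and checked for typos and inconsistencies. Assay methods differed by source, with transient luciferase assays in mammalian cell lines being common.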

O56A4 I247V = system: T2, O56A4 I247V
T2 sequence (whole entry): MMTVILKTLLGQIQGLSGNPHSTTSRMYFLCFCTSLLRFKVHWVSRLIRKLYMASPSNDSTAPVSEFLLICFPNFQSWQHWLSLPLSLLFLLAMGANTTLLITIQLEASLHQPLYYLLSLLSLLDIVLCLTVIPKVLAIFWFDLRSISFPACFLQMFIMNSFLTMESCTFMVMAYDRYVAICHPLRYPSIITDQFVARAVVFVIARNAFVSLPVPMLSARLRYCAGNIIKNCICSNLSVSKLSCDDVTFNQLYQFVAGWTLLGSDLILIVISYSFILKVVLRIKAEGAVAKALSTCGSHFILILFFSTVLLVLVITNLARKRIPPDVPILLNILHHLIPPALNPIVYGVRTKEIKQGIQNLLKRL
In short: as §1

O56A4 = system: T3, O56A4
T3 sequence (whole entry): T2 sequence (whole entry) with V247I
In short: as §1

O56A5 V104L = system: T4, O56A5 V104L
T4 sequence (whole entry): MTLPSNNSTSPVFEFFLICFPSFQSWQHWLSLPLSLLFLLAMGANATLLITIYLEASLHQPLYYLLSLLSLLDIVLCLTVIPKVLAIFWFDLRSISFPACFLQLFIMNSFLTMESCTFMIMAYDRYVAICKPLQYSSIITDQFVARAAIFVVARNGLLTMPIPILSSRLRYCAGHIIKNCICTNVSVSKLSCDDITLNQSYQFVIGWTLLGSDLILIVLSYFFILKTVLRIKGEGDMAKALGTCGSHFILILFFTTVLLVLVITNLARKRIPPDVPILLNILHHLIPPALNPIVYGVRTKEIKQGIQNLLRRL
In short: as §1

O56B1 C106R L214F = system: T5, O56B1 C106R L214F
T5 sequence (whole entry): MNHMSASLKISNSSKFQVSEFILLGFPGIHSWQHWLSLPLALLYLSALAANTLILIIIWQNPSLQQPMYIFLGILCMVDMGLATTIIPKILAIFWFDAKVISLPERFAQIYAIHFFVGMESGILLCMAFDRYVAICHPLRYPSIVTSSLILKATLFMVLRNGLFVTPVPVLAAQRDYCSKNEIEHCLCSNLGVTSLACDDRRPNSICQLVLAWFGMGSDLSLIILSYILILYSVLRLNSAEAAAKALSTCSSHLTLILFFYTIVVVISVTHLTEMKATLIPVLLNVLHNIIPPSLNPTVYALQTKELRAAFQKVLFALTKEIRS
In short: as §1

O56B1 L214F = system: T6, O56B1 L214F
T6 sequence (whole entry): T5 sequence (whole entry) with R106C
In short: as §1

O56B4 = system: T7, O56B4
T7 sequence (whole entry): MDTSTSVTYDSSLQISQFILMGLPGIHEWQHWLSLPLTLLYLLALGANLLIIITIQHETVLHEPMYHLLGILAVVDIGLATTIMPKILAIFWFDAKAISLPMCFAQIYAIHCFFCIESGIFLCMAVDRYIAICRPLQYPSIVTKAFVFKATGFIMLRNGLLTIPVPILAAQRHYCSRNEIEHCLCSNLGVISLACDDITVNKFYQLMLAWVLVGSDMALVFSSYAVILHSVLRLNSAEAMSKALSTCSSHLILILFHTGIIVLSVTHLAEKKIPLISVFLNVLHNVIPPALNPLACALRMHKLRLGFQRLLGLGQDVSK
In short: as §1

O5AC2 = system: T8, O5AC2
T8 sequence (whole entry): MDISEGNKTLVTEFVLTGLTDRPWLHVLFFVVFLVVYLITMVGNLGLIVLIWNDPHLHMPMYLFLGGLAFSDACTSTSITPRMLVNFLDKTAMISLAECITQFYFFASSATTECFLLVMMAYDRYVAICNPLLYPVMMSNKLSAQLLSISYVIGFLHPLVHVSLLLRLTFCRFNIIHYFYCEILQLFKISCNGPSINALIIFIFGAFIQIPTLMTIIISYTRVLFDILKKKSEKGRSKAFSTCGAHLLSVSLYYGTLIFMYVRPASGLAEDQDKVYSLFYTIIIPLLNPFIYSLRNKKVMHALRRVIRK
In short: as §1

O5AK2 M92I = system: T9, O5AK2 M92I
T9 sequence (whole entry): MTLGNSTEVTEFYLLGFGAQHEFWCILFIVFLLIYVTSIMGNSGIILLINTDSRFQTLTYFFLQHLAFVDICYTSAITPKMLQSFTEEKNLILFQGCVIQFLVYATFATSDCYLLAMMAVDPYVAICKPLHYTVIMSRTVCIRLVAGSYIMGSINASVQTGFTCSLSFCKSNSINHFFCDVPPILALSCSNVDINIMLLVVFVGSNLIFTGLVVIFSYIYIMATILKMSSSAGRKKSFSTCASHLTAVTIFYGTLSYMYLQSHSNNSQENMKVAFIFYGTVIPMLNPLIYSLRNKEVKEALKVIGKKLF
In short: as §1

O5AN1 C142Y L289F = system: T10, O5AN1 C142Y L289F
T10 sequence (whole entry): T1 sequence (whole entry) with T26K, C142Y, S159F, S190C, R197Q, I214V, S221Y, L289F, R309K
In short: as §1

O5AN1 L289F = system: T11, O5AN1 L289F
T11 sequence (whole entry): T1 sequence (whole entry) with T26K, S159F, S190C, R197Q, I214V, S221Y, L289F, R309K
In short: as §1

O5AP2 A105T = system: T12, O5AP2 A105T
T12 sequence (whole entry): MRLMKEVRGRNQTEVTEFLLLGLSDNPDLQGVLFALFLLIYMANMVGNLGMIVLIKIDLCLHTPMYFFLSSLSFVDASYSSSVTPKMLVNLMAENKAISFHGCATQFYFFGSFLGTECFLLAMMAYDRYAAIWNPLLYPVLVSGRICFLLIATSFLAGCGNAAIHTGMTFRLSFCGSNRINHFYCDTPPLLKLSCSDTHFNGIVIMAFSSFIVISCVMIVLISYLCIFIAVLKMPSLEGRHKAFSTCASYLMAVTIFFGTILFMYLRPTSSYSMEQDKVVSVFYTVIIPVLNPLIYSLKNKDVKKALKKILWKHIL
In short: as §1

O5AU1 = system: T13, O5AU1
T13 sequence (whole entry): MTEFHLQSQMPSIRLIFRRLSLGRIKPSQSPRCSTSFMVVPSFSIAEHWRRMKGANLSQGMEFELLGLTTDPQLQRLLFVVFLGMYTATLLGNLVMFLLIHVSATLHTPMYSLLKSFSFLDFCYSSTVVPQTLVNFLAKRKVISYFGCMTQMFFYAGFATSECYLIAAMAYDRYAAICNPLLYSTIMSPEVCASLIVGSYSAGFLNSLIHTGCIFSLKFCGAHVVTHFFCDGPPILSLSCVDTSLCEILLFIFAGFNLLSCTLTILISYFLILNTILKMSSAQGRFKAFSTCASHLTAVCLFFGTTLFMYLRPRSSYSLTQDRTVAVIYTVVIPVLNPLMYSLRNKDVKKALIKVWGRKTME
In short: as §1

O5H14 = system: T14, O5H14
T14 sequence (whole entry): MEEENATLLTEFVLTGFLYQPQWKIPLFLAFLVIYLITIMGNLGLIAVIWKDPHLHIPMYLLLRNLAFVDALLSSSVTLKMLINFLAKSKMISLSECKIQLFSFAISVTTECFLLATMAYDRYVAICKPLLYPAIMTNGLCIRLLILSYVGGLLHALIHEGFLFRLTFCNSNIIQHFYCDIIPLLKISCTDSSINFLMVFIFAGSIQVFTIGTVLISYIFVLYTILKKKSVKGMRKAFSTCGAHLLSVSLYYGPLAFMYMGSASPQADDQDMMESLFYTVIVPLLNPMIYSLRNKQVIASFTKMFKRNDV
In short: as §1

O5H15 V108I S148T T167S = system: T15, O5H15 V108I S148T T167S
T15 sequence (whole entry): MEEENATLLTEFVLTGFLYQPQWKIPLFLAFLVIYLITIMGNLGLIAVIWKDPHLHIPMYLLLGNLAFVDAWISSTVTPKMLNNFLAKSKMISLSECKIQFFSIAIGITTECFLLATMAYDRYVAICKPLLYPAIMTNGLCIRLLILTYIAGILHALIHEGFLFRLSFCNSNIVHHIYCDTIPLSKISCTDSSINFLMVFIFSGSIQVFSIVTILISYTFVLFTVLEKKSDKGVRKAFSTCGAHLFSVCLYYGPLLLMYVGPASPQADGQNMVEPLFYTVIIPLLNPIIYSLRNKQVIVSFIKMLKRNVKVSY
In short: as §1

O6C65 T222A = system: T16, O6C65 T222A
T16 sequence (whole entry): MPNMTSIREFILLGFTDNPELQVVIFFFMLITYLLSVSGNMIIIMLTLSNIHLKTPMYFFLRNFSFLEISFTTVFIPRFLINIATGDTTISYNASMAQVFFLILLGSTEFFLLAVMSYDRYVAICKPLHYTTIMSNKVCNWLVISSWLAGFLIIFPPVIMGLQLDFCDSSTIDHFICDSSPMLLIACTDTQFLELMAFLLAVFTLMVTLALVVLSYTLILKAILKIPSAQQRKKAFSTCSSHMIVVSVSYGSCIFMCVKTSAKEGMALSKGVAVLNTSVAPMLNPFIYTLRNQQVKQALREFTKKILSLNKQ
In short: as §1

O6C70 L181P = system: T17, O6C70 L181P
T17 sequence (whole entry): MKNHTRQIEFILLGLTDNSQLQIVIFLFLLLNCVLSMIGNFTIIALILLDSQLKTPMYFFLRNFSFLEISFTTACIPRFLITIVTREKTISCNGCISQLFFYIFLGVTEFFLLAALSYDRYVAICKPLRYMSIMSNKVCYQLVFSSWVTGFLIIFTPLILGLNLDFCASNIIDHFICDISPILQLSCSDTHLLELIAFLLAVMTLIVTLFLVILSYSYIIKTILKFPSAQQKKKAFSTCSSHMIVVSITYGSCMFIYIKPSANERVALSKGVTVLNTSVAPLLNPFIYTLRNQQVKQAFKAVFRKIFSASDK
In short: as §1

O7E24 S193F P242S = system: T18, O7E24 S193F P242S
T18 sequence (whole entry): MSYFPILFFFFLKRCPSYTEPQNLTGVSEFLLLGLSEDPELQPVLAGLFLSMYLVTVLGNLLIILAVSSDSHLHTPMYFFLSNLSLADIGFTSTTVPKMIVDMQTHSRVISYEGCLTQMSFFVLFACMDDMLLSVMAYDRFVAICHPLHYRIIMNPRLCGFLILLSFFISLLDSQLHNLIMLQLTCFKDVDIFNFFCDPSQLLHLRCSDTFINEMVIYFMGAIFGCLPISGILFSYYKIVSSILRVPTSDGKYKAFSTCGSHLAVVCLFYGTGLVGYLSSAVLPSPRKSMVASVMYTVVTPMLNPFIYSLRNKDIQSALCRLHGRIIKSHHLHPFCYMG
In short: as §1

O7E24 = system: T19, O7E24
T19 sequence (whole entry): T18 sequence (whole entry) with F193S
In short: as §1

OR10A2 (Homo sapiens) = molecular target: T20, OR10A2 (Homo sapiens) (UniProt Q9H208)
T20 sequence (whole entry): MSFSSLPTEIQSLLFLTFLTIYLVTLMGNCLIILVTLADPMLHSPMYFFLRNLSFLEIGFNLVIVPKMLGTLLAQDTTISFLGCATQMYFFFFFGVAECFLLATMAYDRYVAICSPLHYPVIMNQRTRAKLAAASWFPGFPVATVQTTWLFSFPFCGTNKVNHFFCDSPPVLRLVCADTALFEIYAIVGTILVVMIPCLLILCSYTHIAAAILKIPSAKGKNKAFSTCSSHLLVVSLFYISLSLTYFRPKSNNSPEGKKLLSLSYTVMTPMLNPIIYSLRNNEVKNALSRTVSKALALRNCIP
In short: as §1

Measured: odorant receptor agonist call

O=C1CCCCCC=CCCCCCCCCO1
inactive: O5AN1

CCCCCCCC(=O)CCCCCCC
inactive: O5AN1

O=C1CCCCCCC=CCCCCCCC1
active: O5AN1

CC1=C(O)C(=O)OC1C (stereo not drawn)
not listed: O5AN1
inactive: all other assays above

CC(=O)c1c(C)c([N+](=O)[O-])c(C(C)(C)C)c([N+](=O)[O-])c1C
active: O5AN1
inactive: OR10A2 (Homo sapiens)

O=C1CCCCCCCCCC1
inactive: O5AN1

CCCCCC(S)C(C)CO (stereo not drawn)
inactive: OR10A2 (Homo sapiens)

CCC(S)C(C)CO (stereo not drawn)
inactive: OR10A2 (Homo sapiens)

CC(CO)CS (stereo not drawn)
inactive: OR10A2 (Homo sapiens)

O=C1CCCCCCCCCCCCCC1
active: O5AN1

CCCCCCC=CCCC=O
not listed: O5AN1 | O56A4
inactive: all other assays above

CC1CC=CCCCCCCCCCC(=O)C1 (stereo not drawn)
active: O5AN1

CC1CC=CCCCCCCCCC(=O)C1 (stereo not drawn)
active: O5AN1

CCC1OC(=O)C(O)=C1C (stereo not drawn)
not listed: O5AN1
inactive: all other assays above

O=C1C=CCCCCCCCCCCCCO1
inactive: O5AN1

Cc1cnc(C)c(C)n1
not listed: O5AN1
inactive: all other assays above
